From ChEMBL document CHEMBL1932929, “Lead optimization of 2-(piperidin-3-yl)-1H-benzimidazoles: identification of 2-morpholin- and 2-thiomorpholin-2-yl-1H-benzimidazoles as selective and CNS penetrating H₁-antihistamines for insomnia” (Bioorg Med Chem Lett, 2012)

Experiments:
[1] = Lipophilicity, log P of the compound; type: physicochemical; conditions: octanol/water
Summary of the method: (§1)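 Calculated values, not experimentally measured.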

[2] = Dissociation constant, pKa of the compound; type: physicochemical; summary of the method: as §1
[3] = Ratio drug uptake in brain to plasma of Sprague-Dawley rat at 30 mg/kg, po measured after 4 hrs; type: ADME, organism-based; parameters: dose 30 mg/kg, route oral; conditions: read-out: BPR
Summary of the method: (§2)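 Single oral dose to Sprague Dawley rats; plasma and brain levels measured at 4 h; brain/plasma ratio taken from these 4 h levels.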

[4] = Drug uptake in brain of Sprague-Dawley rat at 30 mg/kg, po measured after 4 hrs; type: ADME, organism-based; parameters: dose 30 mg/kg, route oral; conditions: read-out: Drug uptake; summary of the method: as §2
[5] = Drug uptake in plasma of Sprague-Dawley rat at 30 mg/kg, po measured after 4 hrs; type: ADME, organism-based; parameters: dose 30 mg/kg, route oral; conditions: read-out: Drug uptake; summary of the method: as §2
[6] = Drug uptake in brain of Sprague-Dawley rat at 10 mg/kg, po measured after 4 hrs; type: ADME, organism-based; parameters: dose 10 mg/kg, route oral; conditions: read-out: Drug uptake

Row | Structure (SMILES) | logP [1] | pKa [2] | other results
1 | Cc1ccc(Cn2c([C@@H]3CNCCS3)nc3ccccc32)cc1C | 3.3 | 7.5 | –
2 | Cc1ccc(Cn2c(C3CNCCO3)nc3ccccc32)cc1C (single isomer, unassigned; (+)) | 3.4 | 7.4 | –
3 | COc1ccc(Cn2c([C@H]3CNCCS3)nc3ccccc32)cc1 | – | – | Kp at 4 h [3]: 1.4; concentration at 4 h [4]: 380 ng/g; concentration at 4 h [5]: 260 ng/mL
4 | CN(CC1CCOCC1)C1CCN(c2nc3ccccc3n2Cc2ccc(F)cc2)CC1 | – | – | concentration at 4 h [6]: 94 ng/g
